Laboratory results from ChEMBL document CHEMBL1132244, “Benzodiazepine receptor ligands. 4. Synthesis and pharmacological evaluation of 3-heteroaryl-8-chloropyrazolo[5,1-c][1,2,4] benzotriazine 5-oxides” (J Med Chem, 1999).

Key:
[1] = tested on: Mus musculus; experiment: Anticonvulsant activity against PTZ induced attacks at 30 mg/kg dose 13d and 100 mg/kg Flumazenil; assay type: functional
Method in brief: (§1)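 Male Swiss-Webster mice (22–26 g) received drug in 1% CMC (10 mL/kg) 30 min before the test, or flumazenil 40 min before. Pentylenetetrazole was then given at 75 mg/kg sc, and generalized tonic-clonic seizures were scored over the following 30 min. The incidence of non-convulsing mice was analysed by χ² test.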

[2] = tested on: Mus musculus; experiment: Muscle relaxant effect measured by rotarod test at 30 mg/kg dose 13d and 100 mg/kg Flumazenil; assay type: functional
[3] = molecular target: GABA-A receptor; anion channel; experiment: Displacement of [3H]Ro-151788 from GABA-A benzodiazepine receptor of bovine brain membranes; assay type: cell membranes, Bos taurus
Method in brief: (§2)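 Washed bovine cerebral cortex membranes, with endogenous GABA removed by Triton X-100/37 °C washes, incubated with ~0.2 nM [3H]Ro15-1788 (Kd 0.60 nM) in 50 mM Tris-citrate pH 7.4 for 90 min at 0 °C, then filtered. Nonspecific binding defined with 10 μM diazepam. Screening at 10 μM; Ki from IC50 by Cheng–Prusoff; five determinations, mean ± SEM.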

[4] = molecular target: T1, GABA-A receptor; anion channel (Bos taurus) (UniProt P10063+P08220+P20237+P08219+P10064+P22300); experiment: Percentage inhibition of [3H]Ro-151788 binding to GABA-A benzodiazepine receptor in bovine brain membrane at 10 uM; assay type: cell membranes; method in brief: as §2
[5] = tested on: Mus musculus; experiment: (§3) Anticonvulsant activity against MES-induced hindlimb extension at 10 mg/kg dose; assay type: functional
[6] = tested on: Mus musculus; experiment: (§4) Anticonvulsant activity against MES-induced hindlimb extension at 100 mg/kg dose; assay type: functional
[7] = tested on: Mus musculus; experiment: (§5) Anticonvulsant activity against MES-induced hindlimb extension at 30 mg/kg dose; assay type: functional
[8] = tested on: Mus musculus; experiment: Antianxiety activity was measured based on light/dark box thus calculated no of crosses of mice at 100 mg/kg dose; assay type: functional
Method in brief: (§6)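 Male Swiss-Webster mice, 22–26 g, dosed orally with drug or 1% CMC vehicle (10 mL/kg), placed 30 min later in the centre of the lit side of a two-compartment light/dark box (60-W bulb 400 mm above the white floor). Time in the lit side and number of crossings counted over 5 min. Student's t-test.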

[9] = tested on: Mus musculus; experiment: Antianxiety activity was measured based on light/dark box thus calculated no of crosses of mice at 30 mg/kg dose; assay type: functional; method in brief: as §6
[10] = tested on: Mus musculus; experiment: as §3; assay type: ADME, organism-based; design: dose 10 mg/kg; details: in vivo
Method in brief: (§7)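 Male Swiss-Webster mice (22–26 g) received drug in 1% CMC (10 mL/kg) 30 min before maximal electroshock through transcorneal electrodes (40 mA, 50 Hz, 0.2 s). The end point was tonic hindlimb extension, and lethality was also noted. The incidence of non-convulsing mice was analysed by χ² test.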

[11] = tested on: Mus musculus; experiment: as §4; assay type: organism-based; design: dose 100 mg/kg; details: in vivo; method in brief: as §7
[12] = tested on: Mus musculus; experiment: Muscle relaxant effect measured by rotarod test at 10 mg/Kg dose in mice; assay type: functional
Method in brief: (§8)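 Motor coordination on the rota rod in male Swiss-Webster mice (22–26 g) after oral dosing in 1% CMC (10 mL/kg), tested 30 min post-dose. Student's t-test.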

[13] = tested on: Mus musculus; experiment: Muscle relaxant effect measured by rotarod test at 100 mg/Kg dose in mice; assay type: functional; method in brief: as §8
[14] = tested on: Mus musculus; experiment: as §5; assay type: ADME, organism-based; design: dose 30 mg/kg; details: in vivo; method in brief: as §7
[15] = tested on: Mus musculus; experiment: Muscle relaxant effect measured by rotarod test at 30 mg/Kg dose in mice; assay type: functional; method in brief: as §8
[16] = tested on: Mus musculus; experiment: Antianxiety activity was measured based on light/dark box thus calculated % time in light of mice at 100 mg/kg dose; assay type: functional; method in brief: as §6
[17] = tested on: Mus musculus; experiment: Anticonvulsant activity against PTZ induced atacks at 100 mg/kg dose; assay type: functional
[18] = tested on: Mus musculus; experiment: Anticonvulsant activity against PTZ induced attacks at 10 mg/kg dose; assay type: functional
[19] = molecular target: T1, GABA-A receptor; anion channel (Bos taurus); experiment: The GABA ratio (GR) = IC50 compound + 10 uM GABA, performed in five independent experiments was calculated for the compound.; assay type: protein-complex assay
Method in brief: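 [3H]Ro15-1788 displacement from GABA-depleted bovine cortex membranes (0.2 nM ligand, 90 min, 0 °C, Tris-citrate pH 7.4). IC50 measured without and with 10 μM GABA and the ratio taken; five independent experiments.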

[20] = tested on: Mus musculus; experiment: Antianxiety activity was measured based on light/dark box thus calculated % time in light of mice at 10 mg/kg dose; assay type: functional; method in brief: as §6
[21] = tested on: Mus musculus; experiment: Antianxiety activity was measured based on light/dark box thus calculated % time in light of mice at 30 mg/kg dose; assay type: functional; method in brief: as §6
[22] = tested on: Mus musculus; experiment: Anticonvulsant activity against PTZ induced atacks at 30 mg/kg dose; assay type: functional
[23] = tested on: Mus musculus; experiment: Antianxiety activity was measured based on light/dark box thus calculated no of crosses of mice at 10 mg/kg dose; assay type: functional; method in brief: as §6
[24] = tested on: Mus musculus; experiment: Antianxiety activity was measured based on light/dark box thus calculated no of crosses of mice at 100 mg/kg dose Flumazenil and 1 mg/kg Diazepam; assay type: functional
[25] = tested on: Mus musculus; experiment: Muscle relaxant effect measured by rotarod test at 100 mg/kg dose Flumazenil and 0.3 mg/kg Diazepam; assay type: functional
[26] = tested on: Mus musculus; experiment: Antianxiety activity was measured based on light/dark box thus calculated % time in light of mice at 100 mg/kg dose Flumazenil and 1 mg/kg Diazepam; assay type: functional
[27] = tested on: Mus musculus; experiment: Anticonvulsant activity against PTZ induced atacks at 100 mg/kg dose Flumazenil and 0.3 mg/kg Diazepam; assay type: functional; method in brief: as §1
[28] = molecular target: T1, GABA-A receptor; anion channel (Bos taurus); experiment: Percentage inhibition of [3H]Ro-151788 binding to GABA-A central benzodiazepine receptor in bovine brain membrane at 10 uM; assay type: cell membranes; method in brief: as §2
[29] = tested on: Mus musculus; experiment: Muscle relaxant effect measured by rotarod test at 300 mg/Kg dose in mice; assay type: functional; method in brief: as §8

`CCOC(=O)c1ncn2c1CN(C)C(=O)c1cc(F)ccc1-2.[O-][n+]1nc2c(-c3ccsc3)cnn2c2cc(Cl)ccc21` was tested, and the Attacks [1] was 36.4% and the No. of falls [2] was 0.64.
In the case of `[O-][n+]1nc2c(-c3ccsc3)cnn2c2cc(Cl)ccc21`, the Ki [3] is reported as 36.3 nM, the inhibition [4] is reported as 100% and the Extension [5] is reported as 14.3%. For the same compound, the Extension [6] was 27.3%, the Extension [7] was 33.3% and the No. of crosses [8] was 15.3. For the same compound, the No. of crosses [9] was 19, the Lethality [10] was 28.6% and the Lethality [11] was 18.2%. For the same compound, the No. of falls [12] was 0.43, the No. of falls [13] was 0.15 and the Lethality [14] was 22.2%. The No. of falls [15] was 0.08, the Time in flight [16] was 107.4% and the Atttacks [17] was 46.1%. The Atttacks [18] was 18.2%, the GR [19] was 1.23 and the Time in flight [20] was 94.2%. It also gave a Time in flight [21] of 104.3%, an Atttacks [22] of 61.5% and a No. of crosses [23] of 16.3.
In the case of `[O-][n+]1nc2c(-c3nc[nH]n3)cnn2c2cc(Cl)ccc21`, the inhibition [4] is reported as 44.4%.
With `[O-][n+]1nc2c(-c3cnoc3)cnn2c2cc(Cl)ccc21` the inhibition [4] was 66%.
`CCOC(=O)c1ncn2c1CN(C)C(=O)c1cc(F)ccc1-2.CN1C(=O)CN=C(c2ccccc2)c2cc(Cl)ccc21` was tested, and the No. of crosses [24] was 18.6, the No. of falls [25] was 0.46 and the Time in flight [26] was 104.1%. For the same compound, the Atttacks [27] was 14.2%.
`Clc1ccc2nnc3c(-c4cccs4)cnn3c2c1` showed an inhibition [28] of 66%.
`CN1C(=O)CN=C(c2ccccc2)c2cc(Cl)ccc21` gave a GR [19] of 1.5.
In the case of `Nc1cnn2c1n[n+]([O-])c1ccc(Cl)cc12`, the inhibition [4] is reported as 33.9%.
Work on `Cn1cnc(-c2cnn3c2n[n+]([O-])c2ccc(Cl)cc23)n1` yielded an inhibition [4] of 0%.
Compound `O=C(N/C=N/O)c1cnn2c1n[n+]([O-])c1ccc(Cl)cc12` has an inhibition [4] of 0%.
`CCOC(=O)c1cnn2c1n[n+]([O-])c1ccc(Cl)cc12` showed a Ki [3] of 35 nM, an inhibition [4] of 99.8% and an Extension [6] of 0%. It also gave an Extension [7] of 0%, a No. of crosses [8] of 15.2 and a No. of crosses [9] of 19.1. The Lethality [11] was 0%, the No. of falls [13] was 0.5 and the Lethality [14] was 22.2%. For the same compound, the No. of falls [29] was 0.33, the Time in flight [16] was 124.6% and the Atttacks [17] was 28.1%. For the same compound, the GR [19] was 1.91, the Time in flight [21] was 106.2% and the Atttacks [22] was 15%.
